The results in this text go back to ChEMBL document CHEMBL3272249, “Esters of N-tert-butylarterenol. Long-acting new bronchodilators with reduced cardiac effects” (J Med Chem, 1976).

Each structure is given as a SMILES string.

Data set [1] concerns Canis familiaris. Put plainly: Bronchodilator activity in dog assessed as time of inhibition of carbachol or histamine-induced bronchoconstriction at 5 mg/kg, iv relative to control. Type of data set: functional, Canis lupus familiaris. The essentials: (§1)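 Anesthetized dogs with an airway cannula and a nonbreathing valve. Bronchoconstriction was induced by iv carbachol (2–4 μg/kg) or histamine diphosphate (20–50 μg/kg) and read as change in airway pressure by transducer. Each compound was tested against both agonists in different dogs, and the results were combined and averaged. Effect is % inhibition of control constriction, with at least three dogs per dose. Drugs were dissolved fresh in distilled water, diluted in saline and kept on ice.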

In data set [2] the test system is Canis familiaris. Nature of the data set: Bronchodilator activity in dog assessed as degree of inhibition of carbachol or histamine-induced bronchoconstriction at 5 mg/kg, iv relative to control. Particulars: Canis lupus familiaris. Format: functional. The essentials:
(§2)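 Anesthetized dogs, trachea cannulated with a nonbreathing valve. Bronchoconstriction induced by iv carbachol (2–4 μg/kg) or histamine diphosphate (20–50 μg/kg) in separate animals, and airway pressure recorded by transducer. Drug stocks were made fresh in distilled water, diluted in saline and kept on ice. Read-out was percent inhibition of control constriction, averaged over at least three dogs per dose at the higher dose. Carbachol and histamine data were combined.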

Data set [3] has as its system Canis familiaris. Put plainly: Cardiotoxicity in spontaneously respiring dog assessed as time of increase in heart rate at 5 to 10 mg/kg, iv relative to control. Format: toxicity, organism-based, Canis lupus familiaris. Further details: dose 5-10 mg/kg, route intravenous. Particulars: in vivo. The essentials:
(§3)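 Anesthetized, spontaneously respiring dogs. Heart rate was taken from a lead II EKG, and blood pressure from the right femoral artery by transducer. The increase in heart rate (beats/min) was scored on a graded scale with more than 4 dogs per dose, and its duration was recorded. Drugs were dissolved fresh in distilled water, diluted in physiological saline and kept on ice.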

Data set [4] has as its system Canis familiaris. Nature of the data set: Bronchodilator activity in dog assessed as time of inhibition of carbachol or histamine-induced bronchoconstriction at 440 to 880 mg/kg, it relative to control. Format: functional, Canis lupus familiaris. Particulars: dose mg/kg 440-880; route endotracheal. The essentials:
as §1

The test system of data set [5] is Canis familiaris. Nature of the data set: Bronchodilator activity in dog assessed as time of inhibition of carbachol or histamine-induced bronchoconstriction at 5 to 10 mg/kg, iv relative to control. Conditions: dose mg/kg 5-10. Type of data set: functional, Canis lupus familiaris. The essentials:
as §1

The test system of data set [6] is Canis familiaris. Nature of the data set: Cardiotoxicity in spontaneously respiring dog assessed as degree of increase in heart rate at 5 to 10 mg/kg, iv relative to control. Type of data set: toxicity, organism-based, Canis lupus familiaris. Also noted: dose 5-10 mg/kg, route intravenous. Particulars: in vivo. The essentials: as §3
Data set [7] deals with Canis familiaris. Put plainly: Bronchodilator activity in dog assessed as degree of inhibition of carbachol or histamine-induced bronchoconstriction at 440 to 880 mg/kg, it relative to control. Type of data set: functional, Canis lupus familiaris. Particulars: dose mg/kg 440-880; route endotracheal. The essentials: as §2
Data set [8] concerns Canis familiaris. Put plainly: Bronchodilator activity in dog assessed as degree of inhibition of carbachol or histamine-induced bronchoconstriction at 5 to 10 mg/kg, iv relative to control. Conditions: dose mg/kg 5-10. Type of data set: functional, Canis lupus familiaris. The essentials:
as §2

The test system of data set [9] is Canis familiaris. Nature of the data set: Cardiotoxicity in spontaneously respiring dog assessed as time of increase in heart rate at 5 to 20 mg/kg, iv relative to control. Type of data set: toxicity, organism-based, Canis lupus familiaris. Also noted: dose 5-20 mg/kg, route intravenous. Particulars: in vivo. The essentials:
(§4)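 Anesthetized, spontaneously respiring dogs. Heart rate monitored by lead II EKG; blood pressure from right femoral artery by pressure transducer. Rise in heart rate (beats/min) scored ±=5-15, +=20-40, ++=40-60, +++=>60, n>4/dose; duration of the rise in h. Drug stocks freshly made in distilled water, diluted in physiological saline, kept on ice.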

Data set [10] deals with Canis familiaris. Put plainly: Bronchodilator activity in dog assessed as time of inhibition of carbachol or histamine-induced bronchoconstriction at 5 to 20 mg/kg, iv relative to control. Type of data set: functional, Canis lupus familiaris. Conditions: dose mg/kg 5-20. The essentials: (§5)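 Dog with airway cannulated through a nonbreathing valve. Bronchoconstriction induced by iv carbachol (2–4 µg/kg) or histamine diphosphate (20–50 µg/kg); airway pressure recorded by pressure transducer. Each compound tested against both agonists in different animals, and results were combined and averaged. Bronchodilation = % inhibition of control constriction; degree scored as +, ++, +++ (20-45, 45-70, >70%) from higher dose, ≥3 dogs/dose; duration in h.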

For data set [11], the system named is Canis familiaris. Put plainly: Cardiotoxicity in spontaneously respiring dog assessed as degree of increase in heart rate at 5 to 20 mg/kg, iv relative to control. Type of data set: toxicity, organism-based, Canis lupus familiaris. Also noted: dose 5-20 mg/kg, route intravenous. Particulars: in vivo. The essentials: as §4
Data set [12] has as its system Canis familiaris. Nature of the data set: Bronchodilator activity in dog assessed as degree of inhibition of carbachol or histamine-induced bronchoconstriction at 5 to 20 mg/kg, iv relative to control. Format: functional, Canis lupus familiaris. Particulars: dose mg/kg 5-20. The essentials: as §5
Data set [13] has as its system Canis familiaris. Put plainly: Bronchodilator activity in dog assessed as time of inhibition of carbachol or histamine-induced bronchoconstriction at 25 to 50 mg/kg, iv relative to control. Type of data set: functional, Canis lupus familiaris. Conditions: dose mg/kg 25-50. The essentials: (§6)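 Dog airway model: anesthetized, cannulated via a nonbreathing valve, with airway pressure changes recorded after iv carbachol (2–4 μg/kg) or histamine diphosphate (20–50 μg/kg) challenge, each agonist in different animals. Compounds were given iv, intraduodenally or intratracheally from fresh aqueous stocks diluted in saline. Duration (h) of inhibition of induced bronchoconstriction was followed, and the two agonist datasets were pooled.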

Data set [14] concerns Canis familiaris. Nature of the data set: Bronchodilator activity in dog assessed as time of inhibition of carbachol or histamine-induced bronchoconstriction at 520 to 1040 mg/kg, it relative to control. Format: functional, Canis lupus familiaris. Conditions: dose mg/kg 520-1040; route endotracheal. The essentials: as §1
For data set [15], the system named is Canis familiaris. Put plainly: Bronchodilator activity in dog assessed as degree of inhibition of carbachol or histamine-induced bronchoconstriction at 25 to 50 mg/kg, iv relative to control. Type of data set: functional, Canis lupus familiaris. Particulars: dose mg/kg 25-50. The essentials:
as §2

The test system of data set [16] is Canis familiaris. Nature of the data set: Bronchodilator activity in dog assessed as degree of inhibition of carbachol or histamine-induced bronchoconstriction at 520 to 1040 mg/kg, it relative to control. Format: functional, Canis lupus familiaris. Particulars: dose mg/kg 520-1040; route endotracheal. The essentials:
as §2

Data set [17] has as its system Canis familiaris. Nature of the data set: Cardiotoxicity in spontaneously respiring dog assessed as degree of increase in heart rate at 100 to 200 mg/kg, iv relative to control. Format: toxicity, organism-based, Canis lupus familiaris. Further details: dose 100-200 mg/kg, route intravenous. Particulars: in vivo. The essentials: as §3
Data set [18] concerns Canis familiaris. Put plainly: Bronchodilator activity in dog assessed as time of inhibition of carbachol or histamine-induced bronchoconstriction at 100 to 200 mg/kg, iv relative to control. Type of data set: functional, Canis lupus familiaris. Particulars: dose mg/kg 100-200. The essentials:
as §6

In data set [19] the test system is Canis familiaris. Put plainly: Bronchodilator activity in dog assessed as time of inhibition of carbachol or histamine-induced bronchoconstriction at 300 to 1200 mg/kg, it relative to control. Type of data set: functional, Canis lupus familiaris. Conditions: dose mg/kg 300-1200; route endotracheal. The essentials: as §6
Data set [20] deals with Canis familiaris. Nature of the data set: Bronchodilator activity in dog assessed as degree of inhibition of carbachol or histamine-induced bronchoconstriction at 100 to 200 mg/kg, iv relative to control. Format: functional, Canis lupus familiaris. Conditions: dose mg/kg 100-200. The essentials: as §2
The test system of data set [21] is Canis familiaris. Nature of the data set: Bronchodilator activity in dog assessed as degree of inhibition of carbachol or histamine-induced bronchoconstriction at 300 to 1200 mg/kg, it relative to control. Format: functional, Canis lupus familiaris. Particulars: dose mg/kg 300-1200; route endotracheal. The essentials:
as §2

As to `CC(C)C(=O)Oc1ccc([C@@H](O)CNC(C)(C)C)cc1OC(=O)C(C)C.Cl`, the Time with Canis familiaris [1] is under 0.5 h. Further, in the data set with Canis familiaris [2], the inhibition in vivo at 5 mg/kg is 20%.

Take `CS(=O)(=O)O.Cc1ccc(C(=O)Oc2ccc([C@@H](O)CNC(C)(C)C)cc2O)cc1`: the Time with Canis familiaris [3] was under 0.5 h; in the data set with Canis familiaris [4], under 2 h; with Canis familiaris [5], over 3 h. In addition, in the data set on Canis familiaris [6], the Activity came out at 40 beats/min. Also, the “inhibition (INH)” value with Canis familiaris [7] and in the data set on Canis familiaris [8] was 45% in each case.

As to `CC(C)CC(=O)Oc1ccc([C@@H](O)CNC(C)(C)C)cc1O.CS(=O)(=O)O`, the results for the Time in the data set with Canis familiaris [9] and in the data set on Canis familiaris [10] were under 1 h and under 2 h, respectively. Besides, the Activity in the data set with Canis familiaris [11] is given as 40%. Moreover, in the data set on Canis familiaris [12], the “inhibition (INH)” value is given as 45%.

For the compound `CS(=O)(=O)O.Cc1ccc(C(=O)Oc2ccc([C@@H](O)CNC(C)(C)C)cc2OC(=O)c2ccccc2)cc1`, the Time with Canis familiaris [13] and with Canis familiaris [14] was 2 h in each case. Moreover, the “inhibition (INH)” value in the data set with Canis familiaris [15] is on record as over 70%; with Canis familiaris [16] it was 45%.

With `CS(=O)(=O)O.Cc1ccccc1C(=O)Oc1ccc([C@@H](O)CNC(C)(C)C)cc1OC(=O)c1ccccc1C`, the Activity in the data set on Canis familiaris [17] was 20%. Moreover, the Time is under 4 h in the data set on Canis familiaris [18] and under 3 h in the data set with Canis familiaris [19]. Moreover, the “inhibition (INH)” value with Canis familiaris [20] and with Canis familiaris [21] was 20% in each case.

Turning to `CC(C)(C)CC(=O)Oc1ccc([C@@H](O)CNC(C)(C)C)cc1O.CS(=O)(=O)O`, in the data set with Canis familiaris [1], the Time is over 3 h. In addition, the inhibition in vivo at 5 mg/kg in the data set with Canis familiaris [2] amounted to 45%.

For orientation: inhibition in vivo means the share of the control response that was lost under treatment.
